pIC50: −log10 of the molar value. Calls of active or inactive are those of the source. The rule behind the calls is not given here. Some results are limits rather than exact numbers.

For data set [1], the system named is Mus musculus. The experiment in a line: Toxicity in db/db mouse assessed as effect on food consumption at 0.65 mg/kg, ip administered trice per week for 12 consecutive weeks measured every other day. The following applies: in vivo. Type of data set: organism-based. The procedure, abridged: (§1)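 Male db/db mice (8 weeks old, specific pathogen-free, normal chow and filtered water ad libitum) were randomized and dosed i.p. three times weekly for 12 consecutive weeks; vehicle was 5% Tween-80 in 0.9% saline. Body weight and food and water consumption were recorded every other day.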

Data set [2] deals with Mus musculus. The experiment in a line: Toxicity in db/db mouse assessed as increase in body weight at 0.65 mg/kg, ip administered thrice per week for 12 consecutive weeks measured every other day (reference value: 15%). Type of data set: organism-based. The conditions noted are these: in vivo. The essentials: as §1
Data set [3] has as its system Mus musculus. The experiment in a line: Anti-diabetic nephropathic activity in db/db mouse assessed as reduction in 24 hr urine volume at 0.65 mg/kg, ip administered trice per week for 12 consecutive weeks measured at 11 weeks post dose. It is filed as functional, organism-based. The essentials:
(§2)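 Male db/db mice, 8 weeks old, randomized; ip vehicle (5% Tween-80 in 0.9% saline) or drug three times weekly for 12 weeks, n = 6 per group. After 11 weeks, 24 h urine collected for volume, albumin and creatinine, with UACR calculated; blood then sampled for plasma BUN and uric acid. Mean ± SD, one-way ANOVA with Tukey test.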

The subject of data set [4] is Mus musculus. Put plainly: Renoprotective activity in db/db mouse assessed as reduction in loss of foot processes at 0.65 mg/kg, ip administered trice per week for 12 consecutive weeks measured at 11 weeks post dose by TEM microscopic analysis. It is filed as functional, organism-based. The essentials: (§3)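 Male db/db mice (8 weeks old) were dosed i.p. three times weekly for 12 weeks in 5% Tween-80/0.9% saline, n = 6. Kidney tissue was fixed in 3% glutaraldehyde, cut into 80 nm ultrathin sections and examined by TEM. GBM thickness was measured at 30 random locations from three sections per kidney and averaged per mouse.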

In data set [5] the test system is Mus musculus. Put plainly: Renoprotective activity in db/db mouse assessed as reduction in mesangial expansion at 0.65 mg/kg, ip administered trice per week for 12 consecutive weeks measured at 11 weeks post dose by TEM microscopic analysis. It is filed as functional, organism-based. The procedure, abridged: as §3
Data set [6] is described as follows: Drug level in Sprague-Dawley rat kidney at 20 mg/kg, ip measured at 90 mins by LC-MS/MS analysis. The following applies: read-out: Drug uptake. Type of data set: ADME, organism-based. The procedure, abridged: (§4)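 Rats given a single ip injection, 20 mg/kg (0.04 mmol) of CDDO-Me or 30 mg/kg (0.04 mmol) of the prodrug; heart, kidney and liver collected over time; parent compound and liberated CDDO-Me measured by LC-MS/MS.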

The nature of data set [7]: Drug level in Sprague-Dawley rat liver at 20 mg/kg, ip measured at 90 mins by LC-MS/MS analysis. The following applies: read-out: Drug uptake. Type of data set: ADME, organism-based. The procedure, abridged: as §4
Data set [8] can be described thus: Drug level in Sprague-Dawley rat heart at 20 mg/kg, ip measured at 90 mins by LC-MS/MS analysis. The conditions noted are these: read-out: Drug uptake. It is filed as ADME, organism-based. The procedure, abridged:
as §4

In data set [9] the target is Kelch-like ECH-associated protein 1 (Homo sapiens) (UniProt Q14145). The experiment in a line: Inhibition of Keap1/Nrf2 (unknown origin) interaction transfected in HEK293 cells assessed as increase in cytosolic HO-1 levels at 200 to 1000 nM after 48 hrs by Western blot analysis. It is filed as cell-based. The essentials: (§5)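 HEK293 cells grown in high-glucose DMEM with 10% FBS were treated in triplicate at 200 or 1000 nM for 48 h. Nuclear and cytosolic Nrf2, HO-1 and cytoplasmic NQO1 were measured by western blot with specific antibodies, with TBP and β-actin among the probed proteins. The nuclear/cytosolic Nrf2 ratio was derived from these blots. Three independent experiments, mean ± SD.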

A short description of data set [10]: Drug level in Krebs buffer treated with 1-Hydroxyl-2-cyano-3-(4-(methyl-L-glutaminate-N5-yl)-benzyloxy)-12-oxo-oleana-2(3),9(11)-dien-28-oic Acid Methyl Ester assessed as bovine kidney GGT-mediated metabolite formation at 100 uM at pH 7.4 after 8 hrs in presence of porcine liver esterase by HPLC analysis. It is filed as ADME, Bos taurus. The following applies: cattle, isolated protein, pH 7.4, 8 h. The procedure, abridged:
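Substrate at 100 μM in Krebs buffer, pH 7.4, 37 °C, with porcine liver esterase (2 U/mL), GGT (1 U/mL) and Gly-Gly (5 mM) for 8 h, in triplicate; products quantified by HPLC.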

Data set [11] can be described thus: Drug level in Wistar rat liver homogenates treated with 1-Hydroxyl-2-cyano-3-(4-(methyl-L-glutaminate-N5-yl)-benzyloxy)-12-oxo-oleana-2(3),9(11)-dien-28-oic Acid Methyl Ester assessed as GGT-mediated metabolite formation at 100 uM after 8 hrs by HPLC analysis. It is filed as ADME, tissue-based. The conditions noted are these: tissue homogenate. The essentials:
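Plasma, and kidney and liver homogenates in PBS, from three Wistar rats; substrate added at 100 μM at 37 °C; metabolite measured by HPLC every 60 min for 8 h; mean ± SD of three experiments.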

Data set [12] relates to Mus musculus. Put plainly: Toxicity in db/db mouse assessed as effect on water consumption at 1 to 2 mg/kg, ip administered thrice per week for 12 consecutive weeks measured every other day. It is filed as organism-based. The conditions noted are these: in vivo. The procedure, abridged:
as §1

Data set [13] concerns Mus musculus. The experiment in a line: Toxicity in db/db mouse assessed as effect on food consumption at 1 to 2 mg/kg, ip administered thrice per week for 12 consecutive weeks measured every other day. Type of data set: organism-based. The following applies: in vivo. The essentials: as §1
The test system of data set [14] is Mus musculus. The experiment in a line: Renoprotective activity in db/db mouse assessed as reduction in mesangial expansion at 1 to 2 mg/kg, ip administered trice per week for 12 consecutive weeks measured at 11 weeks post dose by TEM microscopic analysis. Type of data set: functional, organism-based. The essentials:
as §3

Data set [15] deals with Mus musculus. The experiment in a line: Antidiabetic nephropathic activity in db/db mouse assessed as reduction in urine albumin to creatinine ratio at 1 to 2 mg/kg, ip administered thrice per week for 12 consecutive weeks measured at 24 hrs post 11 week administration. It is filed as functional, organism-based. The essentials:
as §2

A short description of data set [16]: Drug metabolism in PBS buffer at 100 uM after 8 hrs by HPLC analysis. Type of data set: physicochemical. The following applies: read-out: Drug metabolism. The essentials:
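Substrate incubated in PBS, pH 7.4, at 37 °C for 8 h; conversion measured by HPLC.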

Data set [17] concerns the target Kelch-like ECH-associated protein 1 (Homo sapiens) (UniProt Q14145). The experiment in a line: Inhibition of Keap1/Nrf2 (unknown origin) interaction transfected in HEK293 cells assessed as increase in nuclear to cytosolic Nfr2 ratio after 48 hrs by Western blot analysis. Type of data set: cell-based. The essentials: as §5
Data set [18] shares this target. Put plainly: Inhibition of Keap1/Nrf2 (unknown origin) interaction transfected in HEK293 cells assessed as increase in cytosolic HO-1 levels after 48 hrs by Western blot analysis. It is filed as cell-based. The essentials: as §5
The test system of data set [19] is Mus musculus. The experiment in a line: Toxicity in db/db mouse assessed as change in body weight at 1 to 2 mg/kg, ip administered thrice per week for 12 consecutive weeks measured every other day. Type of data set: organism-based. The conditions noted are these: in vivo. The procedure, abridged: as §1
In data set [20] the test system is Mus musculus. The experiment in a line: Anti-diabetic nephropathic activity in db/db mouse assessed as reduction in plasma urea nitrogen levels at 1 to 2 mg/kg, ip administered thrice per week for 12 consecutive weeks measured 11 weeks post dose. Type of data set: functional, organism-based. The procedure, abridged: as §2
The test system of data set [21] is Kidney. The experiment in a line: In vivo drug metabolism in Sprague-Dawley rat assessed as CDDO-Me formation in kidney at 30 mg/kg, ip measured at 90 mins by LC-MS/MS analysis. The following applies: 1.5 h. Type of data set: ADME, organism-based. The essentials:
as §4

Data set [22] has as its target Voltage-gated inwardly rectifying potassium channel KCNH2 (Homo sapiens, UniProt Q12809). Put plainly: Inhibition of human ERG expressed in CHO cells at -80 mV holding potential by patch clamp assay. Type of data set: cell-based. Background: In patch-clamp work, channel activity is measured electrically.

Chain of Kelch-like ECH-associated protein 1 (Homo sapiens) (Q14145 whole entry): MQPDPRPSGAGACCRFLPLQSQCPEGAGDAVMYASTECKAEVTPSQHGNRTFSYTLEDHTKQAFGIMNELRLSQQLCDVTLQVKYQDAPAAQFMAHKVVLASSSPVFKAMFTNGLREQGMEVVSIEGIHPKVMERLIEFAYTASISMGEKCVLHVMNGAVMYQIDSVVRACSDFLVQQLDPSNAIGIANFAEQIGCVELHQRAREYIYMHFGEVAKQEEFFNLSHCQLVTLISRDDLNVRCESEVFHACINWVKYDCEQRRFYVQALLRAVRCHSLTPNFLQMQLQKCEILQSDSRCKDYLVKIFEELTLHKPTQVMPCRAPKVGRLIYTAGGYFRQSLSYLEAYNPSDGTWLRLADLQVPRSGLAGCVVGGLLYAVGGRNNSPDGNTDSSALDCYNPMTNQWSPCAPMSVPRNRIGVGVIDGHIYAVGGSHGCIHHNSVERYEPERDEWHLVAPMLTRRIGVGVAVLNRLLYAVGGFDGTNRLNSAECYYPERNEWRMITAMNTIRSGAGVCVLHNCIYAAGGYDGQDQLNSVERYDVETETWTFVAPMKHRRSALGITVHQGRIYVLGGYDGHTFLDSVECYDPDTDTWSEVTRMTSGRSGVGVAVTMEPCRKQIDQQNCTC
Chain of Voltage-gated inwardly rectifying potassium channel KCNH2 (Q12809 whole entry): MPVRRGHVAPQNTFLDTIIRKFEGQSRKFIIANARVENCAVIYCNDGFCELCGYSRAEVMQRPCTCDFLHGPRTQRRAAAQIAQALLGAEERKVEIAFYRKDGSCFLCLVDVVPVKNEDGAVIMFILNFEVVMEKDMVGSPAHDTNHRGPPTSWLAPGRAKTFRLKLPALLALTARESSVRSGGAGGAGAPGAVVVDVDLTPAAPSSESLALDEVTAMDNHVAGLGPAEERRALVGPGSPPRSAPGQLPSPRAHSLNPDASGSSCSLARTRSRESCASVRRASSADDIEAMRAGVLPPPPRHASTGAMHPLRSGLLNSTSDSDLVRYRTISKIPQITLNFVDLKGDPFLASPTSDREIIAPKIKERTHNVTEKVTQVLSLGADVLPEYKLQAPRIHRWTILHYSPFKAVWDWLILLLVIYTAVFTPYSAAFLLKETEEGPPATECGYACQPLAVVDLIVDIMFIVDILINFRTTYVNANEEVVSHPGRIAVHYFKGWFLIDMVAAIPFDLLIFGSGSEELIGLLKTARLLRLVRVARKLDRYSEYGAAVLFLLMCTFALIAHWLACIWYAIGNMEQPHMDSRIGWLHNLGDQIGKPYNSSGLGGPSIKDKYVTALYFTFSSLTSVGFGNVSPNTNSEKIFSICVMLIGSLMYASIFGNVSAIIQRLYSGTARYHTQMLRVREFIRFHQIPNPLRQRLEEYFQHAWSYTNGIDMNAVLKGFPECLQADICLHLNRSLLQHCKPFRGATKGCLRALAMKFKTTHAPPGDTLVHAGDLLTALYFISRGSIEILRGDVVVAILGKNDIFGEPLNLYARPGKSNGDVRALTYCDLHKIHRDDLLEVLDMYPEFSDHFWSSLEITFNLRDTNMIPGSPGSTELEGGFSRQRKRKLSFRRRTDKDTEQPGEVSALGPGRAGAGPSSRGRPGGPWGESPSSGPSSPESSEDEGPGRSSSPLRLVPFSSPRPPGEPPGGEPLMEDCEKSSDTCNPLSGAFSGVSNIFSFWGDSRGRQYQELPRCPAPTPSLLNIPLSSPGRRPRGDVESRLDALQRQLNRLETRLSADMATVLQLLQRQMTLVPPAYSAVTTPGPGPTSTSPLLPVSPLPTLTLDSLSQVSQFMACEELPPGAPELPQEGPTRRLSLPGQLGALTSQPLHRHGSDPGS

With `COC(=O)[C@]12CCC(C)(C)C[C@H]1[C@H]1C(=O)C=C3[C@@]4(C)C=C(C#N)C(=O)C(C)(C)[C@@H]4CC[C@@]3(C)[C@]1(C)CC2` [BARDOXOLONE METHYL], the Activity entry is reported as “Non-Toxic” in data set [1] and 11.3% in data set [2]. For the same compound, the result in [3], in data set [4] and in data set [5] was Active. The results for the concentration at 1.5 h in [6], in [7] and in [8] were 4520 ng/g, 1550 ng/g and 1580 ng/g, respectively. For the same compound, in data set [9], the inhibition entry is “Active”. Further, the Drug metabolism entry in data set [10] and in data set [11] was “Metabolite_Detected” in each case.

One may read the pIC50 as the IC50 on a negative log10 scale, so that one unit is a factor of ten. Higher therefore signals a low IC50. As to `COC(=O)[C@@H](N)CCC(=O)Nc1ccc(COC2=C(C#N)[C@H](O)[C@]3(C)C4=CC(=O)[C@@H]5[C@@H]6CC(C)(C)CC[C@]6(C(=O)OC)CC[C@@]5(C)[C@]4(C)CC[C@H]3C2(C)C)cc1`, the Activity entry in data set [12], in data set [13] and in [19] was “Non-Toxic” each time. The outcome in data set [14], in data set [15] and in data set [20] was Active. Also, in [16], the degraded at 8 h, 100 µM worked out at 20%. For the same compound, the inhibition result in data set [17] and in [18] was “Dose-dependent effect” in each case. Further, the Drug metabolism in data set [21] is 0.18 µg/g. Also, the pIC50 in [22] is less than 3.70.

The record behind these values is ChEMBL document CHEMBL4017544 (J Med Chem, 2017).
